pEC50: −log10 of the molar value.
Legend:
[1] = target: T1, Peroxisome proliferator-activated receptor gamma (Homo sapiens, UniProt P37231); test: Agonist activity at human PPARgamma expressed in CV1 cells by transactivation assay; assay type: functional, cell-based, CV-1
T1 sequence (P37231 whole entry): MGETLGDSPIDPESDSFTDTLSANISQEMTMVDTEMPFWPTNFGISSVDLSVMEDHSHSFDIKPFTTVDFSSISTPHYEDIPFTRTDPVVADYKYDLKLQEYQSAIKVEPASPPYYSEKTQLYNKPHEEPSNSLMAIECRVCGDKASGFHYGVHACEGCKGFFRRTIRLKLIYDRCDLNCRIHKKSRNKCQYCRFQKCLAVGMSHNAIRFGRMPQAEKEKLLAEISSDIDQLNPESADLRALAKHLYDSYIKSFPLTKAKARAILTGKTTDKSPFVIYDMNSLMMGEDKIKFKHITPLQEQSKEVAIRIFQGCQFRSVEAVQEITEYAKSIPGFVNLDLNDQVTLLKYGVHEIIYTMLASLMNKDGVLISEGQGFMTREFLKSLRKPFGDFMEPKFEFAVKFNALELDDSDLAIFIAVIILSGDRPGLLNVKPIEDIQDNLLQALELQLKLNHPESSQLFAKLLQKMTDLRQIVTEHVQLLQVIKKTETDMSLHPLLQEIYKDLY

[2] = target: T2, Peroxisome proliferator-activated receptor delta (Homo sapiens, UniProt Q03181); test: Agonist activity at human PPARdelta expressed in CV1 cells by transactivation assay; assay type: functional, cell-based, CV-1
T2 sequence (Q03181 whole entry): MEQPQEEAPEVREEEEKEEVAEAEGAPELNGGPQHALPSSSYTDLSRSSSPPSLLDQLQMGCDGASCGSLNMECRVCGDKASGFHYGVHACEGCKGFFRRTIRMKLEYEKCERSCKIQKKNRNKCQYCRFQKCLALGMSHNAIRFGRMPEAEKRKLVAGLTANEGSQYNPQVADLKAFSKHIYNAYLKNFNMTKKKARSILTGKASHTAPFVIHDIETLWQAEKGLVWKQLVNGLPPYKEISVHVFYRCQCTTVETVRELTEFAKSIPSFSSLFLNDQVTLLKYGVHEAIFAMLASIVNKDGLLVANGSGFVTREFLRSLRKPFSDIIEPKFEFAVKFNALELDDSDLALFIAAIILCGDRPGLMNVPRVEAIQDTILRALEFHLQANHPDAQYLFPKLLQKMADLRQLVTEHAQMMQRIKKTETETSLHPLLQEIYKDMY

Mus musculus [3] = test: Hypolipidemic effect on diabetic KK-Ay mouse assessed as reduction of plasma VLDL cholesterol level at 300 mg/kg/day, po after 4 days; assay type: functional; set-up: scale not given: the % may be the effect or the level left
In short: (§1)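 Male KK-Ay mice, 10 weeks old and fed chow ad libitum, were dosed orally once daily for 4 days (n = 5) with suspensions in 0.5% methylcellulose. On the day after the last dose, nonfasted tail-vein plasma was assayed enzymatically for TG and glucose. Vena cava plasma taken under pentobarbital had lipoprotein cholesterol measured by HPLC with on-line enzymatic detection. Values are % change of the group mean from vehicle controls.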

[4] = target: T3, Peroxisome proliferator-activated receptor alpha (Homo sapiens, UniProt Q07869); test: Agonist activity at human PPARalpha expressed in CV1 cells by transactivation assay; assay type: functional, cell-based, CV-1
T3 sequence (Q07869 whole entry): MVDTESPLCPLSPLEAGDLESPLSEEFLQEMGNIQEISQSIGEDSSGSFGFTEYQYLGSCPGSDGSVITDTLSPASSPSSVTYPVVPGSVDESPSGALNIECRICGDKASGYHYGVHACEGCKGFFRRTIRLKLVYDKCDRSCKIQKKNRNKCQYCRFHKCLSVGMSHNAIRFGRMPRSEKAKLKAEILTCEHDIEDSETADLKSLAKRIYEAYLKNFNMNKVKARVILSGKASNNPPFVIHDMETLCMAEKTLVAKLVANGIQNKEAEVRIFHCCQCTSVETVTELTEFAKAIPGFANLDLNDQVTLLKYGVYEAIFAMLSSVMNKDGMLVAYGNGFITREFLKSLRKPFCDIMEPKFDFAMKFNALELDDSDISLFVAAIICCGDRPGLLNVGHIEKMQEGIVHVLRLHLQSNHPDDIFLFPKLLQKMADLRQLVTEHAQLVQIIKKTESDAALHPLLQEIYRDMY

Mus musculus [5] = test: Hypolipidemic effect on diabetic KK-Ay mouse assessed as increase in plasma HDL cholesterol level at 300 mg/kg/day, po after 4 days; assay type: functional; in short: as §1
Mus musculus [6] = test: Hypolipidemic effect on diabetic KK-Ay mouse assessed as reduction of plasma triglyceride level at 300 mg/kg/day, po after 4 days; assay type: functional; set-up: scale not given: the % may be the effect or the level left; in short: as §1
Mus musculus [7] = test: Hypoglycemic effect on diabetic KK-Ay mouse assessed as reduction of plasma glucose level at 300 mg/kg/day, po after 4 days; assay type: functional; set-up: scale not given: the % may be the effect or the level left; in short: as §1
[8] = target: T4, Peroxisome proliferator-activated receptor alpha (Mus musculus, UniProt P23204); test: Agonist activity at mouse PPARalpha expressed in CV1 cells by transactivation assay; assay type: functional, cell-based, CV-1
T4 sequence (P23204 whole entry): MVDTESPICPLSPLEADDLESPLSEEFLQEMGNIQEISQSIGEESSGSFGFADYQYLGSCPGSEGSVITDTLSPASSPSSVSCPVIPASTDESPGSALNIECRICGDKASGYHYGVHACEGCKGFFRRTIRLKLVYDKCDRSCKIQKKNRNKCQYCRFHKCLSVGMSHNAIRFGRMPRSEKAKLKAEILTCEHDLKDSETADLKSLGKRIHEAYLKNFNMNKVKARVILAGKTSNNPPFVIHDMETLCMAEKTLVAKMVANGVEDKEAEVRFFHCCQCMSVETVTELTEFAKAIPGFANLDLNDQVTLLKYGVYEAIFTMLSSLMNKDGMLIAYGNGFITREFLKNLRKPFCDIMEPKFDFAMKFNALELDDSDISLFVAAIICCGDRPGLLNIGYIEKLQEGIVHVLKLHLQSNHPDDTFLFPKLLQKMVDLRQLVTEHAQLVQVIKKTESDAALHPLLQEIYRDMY

[9] = target: T5, Peroxisome proliferator-activated receptor gamma (Homo sapiens) (UniProt P37231); test: Agonist activity at human PPARgamma expressed in CV1 cells at 10 uM by transactivation assay; assay type: functional, cell-based; conditions: CV-1
T5 sequence (whole entry): T1 sequence (P37231 whole entry)
In short: (§2)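 Human full-length PPAR subtype (pSG5) cotransfected into CV-1 cells with a PPRE (rat acyl-CoA oxidase, ×3)–TK firefly luciferase reporter and a Renilla TK control. Cells were cultured in DMEM/10% FBS at 37 °C under 5% CO2, then exposed to compound at 10 µM (0.1% DMSO final) for 48 h. The dual-luciferase read-out is given as a percentage of the positive control's maximum activity (n = 2).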

Mus musculus [10] = test: Hypolipidemic effect on diabetic KK-Ay mouse assessed as increase in plasma HDL cholesterol level at 1 mg/kg/day, po after 4 days; assay type: functional; in short: as §1
Mus musculus [11] = test: Hypoglycemic effect on diabetic KK-Ay mouse assessed as reduction of plasma glucose level at 1 mg/kg/day, po after 4 days; assay type: functional; set-up: scale not given: the % may be the effect or the level left; in short: as §1
[12] = target: T6, Peroxisome proliferator-activated receptor delta (Homo sapiens) (UniProt Q03181); test: Agonist activity at human PPARdelta expressed in CV1 cells at 10 uM by transactivation assay; assay type: functional, cell-based; conditions: CV-1; in short: as §2
T6 sequence (whole entry): T2 sequence (Q03181 whole entry)

Mus musculus [13] = test: Hypolipidemic effect on diabetic KK-Ay mouse assessed as reduction of plasma triglyceride level at 1 mg/kg/day, po after 4 days; assay type: functional; set-up: scale not given: the % may be the effect or the level left; in short: as §1
Mus musculus [14] = test: Hypolipidemic effect on diabetic KK-Ay mouse assessed as reduction of plasma VLDL cholesterol level at 1 mg/kg/day, po after 4 days; assay type: functional; set-up: scale not given: the % may be the effect or the level left; in short: as §1
[15] = target: T7, Peroxisome proliferator-activated receptor gamma (Mus musculus) (UniProt P37238); test: Agonist activity at mouse PPARgamma expressed in CV1 cells at 10 uM by transactivation assay; assay type: functional, cell-based; conditions: CV-1
T7 sequence (whole entry): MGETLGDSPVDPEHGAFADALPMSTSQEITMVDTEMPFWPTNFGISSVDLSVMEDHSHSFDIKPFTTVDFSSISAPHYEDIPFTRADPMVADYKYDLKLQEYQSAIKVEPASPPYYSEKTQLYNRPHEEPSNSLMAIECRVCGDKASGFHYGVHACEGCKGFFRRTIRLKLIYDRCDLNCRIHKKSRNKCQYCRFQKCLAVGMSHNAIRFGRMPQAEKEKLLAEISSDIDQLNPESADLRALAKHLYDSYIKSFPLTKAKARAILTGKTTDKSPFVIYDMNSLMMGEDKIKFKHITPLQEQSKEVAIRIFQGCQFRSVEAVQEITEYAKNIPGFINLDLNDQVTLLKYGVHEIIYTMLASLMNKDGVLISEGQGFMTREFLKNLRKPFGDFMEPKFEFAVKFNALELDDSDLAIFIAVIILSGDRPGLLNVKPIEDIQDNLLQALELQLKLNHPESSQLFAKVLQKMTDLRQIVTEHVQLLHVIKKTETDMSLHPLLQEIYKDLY

[16] = target: T8, Peroxisome proliferator-activated receptor alpha (Homo sapiens) (UniProt Q07869); test: Agonist activity at human PPARalpha expressed in CV1 cells at 10 uM by transactivation assay; assay type: functional, cell-based; conditions: CV-1; in short: as §2
T8 sequence (whole entry): T3 sequence (Q07869 whole entry)

[17] = Selectivity for mouse PPARalpha over human PPARalpha
[18] = target: T9, Peroxisome proliferator-activated receptor gamma (Mus musculus, UniProt P37238); test: Agonist activity at mouse PPARgamma expressed in CV1 cells by transactivation assay; assay type: functional, cell-based, CV-1
T9 sequence (P37238 whole entry): T7 sequence (whole entry)

Homo sapiens = species: Homo sapiens; test: Selectivity for human PPARalpha over human PPARgamma

| SMILES | pEC50 [1] | pEC50 [4] | Activity [9] [%] | Activity [12] [%] | also measured |
| --- | --- | --- | --- | --- | --- |
| CC(C)(Oc1ccc(CCNC(=O)c2ccc(Cl)cc2)cc1)C(=O)O [BEZAFIBRATE] | 5.52 |  |  |  | pEC50 [2]: 4.52 |
| CC(C)(Oc1ccc(C(=O)c2ccc(Cl)cc2)cc1)C(=O)O [FENOFIBRIC ACID] |  | < 4.00 |  |  | Activity (Mus musculus [3]): -31%; Activity (Mus musculus [5]): 17%; Activity (Mus musculus [6]): -40%; pEC50 [2]: < 4.00; Activity (Mus musculus [7]): -25% |
| Cc1ccc(-c2nc(CCCC[C@H]3CO[C@@](C)(C(=O)O)OC3)c(C)o2)cc1 | 5.02 |  | 31 | 7 | pEC50 [8]: 7.52; Activity (Mus musculus [10]): 34%; Activity (Mus musculus [11]): -21%; Activity (Mus musculus [13]): -71%; Activity (Mus musculus [14]): -50%; Activity [15]: 45%; pEC50 [2]: < 4.00 |
| Cc1oc(-c2ccc(C(F)(F)F)cc2)nc1CCCC[C@H]1CO[C@@](C)(C(=O)O)OC1 |  | 7.52 | 41 | 34 |  |
| Cc1oc(-c2ccccc2)nc1CCCC[C@H]1CO[C@@](C)(C(=O)O)OC1 | 4.00 | 6.52 |  | 0 | pEC50 [8]: 6.00; Activity (Mus musculus [10]): 36%; Activity (Mus musculus [11]): -12%; Activity (Mus musculus [13]): -46%; Activity (Mus musculus [14]): -29%; Activity [15]: 11% |
| Cc1ccc(-c2nc(CCCC[C@H]3CO[C@@](C)(C(=O)O)OC3)c(C)n2C)cc1 |  |  | 0 | 0 | Activity [16]: 6% |
| Cc1cccc(-c2nc(CCCC[C@H]3CO[C@@](C)(C(=O)O)OC3)c(C)o2)c1 |  | 7.52 | 34 | 16 |  |
| Cc1ccc(-c2nc(CCCC[C@H]3CO[C@@](C)(C(=O)O)OC3)c(C)o2)c(C)c1 |  | 7.52 | 35 | 16 |  |
| Cc1oc(-c2ccc(Cl)cc2)nc1CCCC[C@H]1CO[C@@](C)(C(=O)O)OC1 |  | 7.52 | 21 | 9 |  |
| Cc1ccccc1-c1nc(CCCC[C@H]2CO[C@@](C)(C(=O)O)OC2)c(C)o1 |  | 6.52 | 23 | 5 |  |
| Cc1ccc(-c2nc(CCCC[C@H]3CO[C@@](C)(C(=O)O)OC3)c(C(F)(F)F)o2)cc1 | 5.52 | 6.52 |  | 24 |  |
| COc1ccc(-c2nc(CCCC[C@H]3CO[C@@](C)(C(=O)O)OC3)c(C)o2)cc1 |  | 7.52 | 18 | 20 |  |
| Cc1ccc(-c2nc(CCCC[C@H]3CO[C@@](C)(C(=O)O)OC3)c(C)o2)cc1F |  | 8.00 | 45 | 25 | Selectivity ratio [17]: 10; pEC50 [8]: 7.00; pEC50 [18]: 5.00; Activity (Mus musculus [10]): 21%; Activity (Mus musculus [11]): -12%; Activity (Mus musculus [13]): -53%; Activity (Mus musculus [14]): -63% |
| CCc1oc(-c2ccc(C)cc2)nc1CCCC[C@H]1CO[C@@](C)(C(=O)O)OC1 | 5.00 | 7.52 |  | 3 |  |
| Cc1ccc(-c2nc(CCCC[C@H]3CO[C@@](C)(C(=O)O)OC3)c(C)s2)cc1 |  | 6.52 | 25 | 0 |  |
| CCc1ccc(-c2nc(CCCC[C@H]3CO[C@@](C)(C(=O)O)OC3)c(C)o2)cc1 | 5.52 | 8.00 |  | 0 | Selectivity ratio (Homo sapiens): 300 |
| Cc1ccc(-c2nc(CCCC[C@H]3CO[C@@](C)(C(=O)O)OC3)c(C)o2)cc1C |  | 8.52 | 42 | 0 | Selectivity ratio [17]: 10; pEC50 [8]: 7.52; Activity (Mus musculus [10]): 21%; Activity (Mus musculus [11]): -32%; Activity (Mus musculus [13]): -89%; Activity (Mus musculus [14]): -92%; Activity [15]: 42% |

Reference: ChEMBL document CHEMBL1143171, “Structure-activity studies on 1,3-dioxane-2-carboxylic acid derivatives, a novel class of subtype-selective peroxisome proliferator-activated receptor alpha (PPARalpha) agonists” (Bioorg Med Chem, 2008)
